NPY Y2 blocker: blocks the human neuropeptide Y Y2 receptor; NPY-Y2 expressing cells, antagonist mode; 140,000 compounds, 0.99% hits; inhibition, % at 2.7 µM; in the data active = inhibition above about 17%;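 also: 0% = vehicle with agonist challenge and 100% = reference antagonist with challenge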
Target sequence (P49146 whole entry, looked up): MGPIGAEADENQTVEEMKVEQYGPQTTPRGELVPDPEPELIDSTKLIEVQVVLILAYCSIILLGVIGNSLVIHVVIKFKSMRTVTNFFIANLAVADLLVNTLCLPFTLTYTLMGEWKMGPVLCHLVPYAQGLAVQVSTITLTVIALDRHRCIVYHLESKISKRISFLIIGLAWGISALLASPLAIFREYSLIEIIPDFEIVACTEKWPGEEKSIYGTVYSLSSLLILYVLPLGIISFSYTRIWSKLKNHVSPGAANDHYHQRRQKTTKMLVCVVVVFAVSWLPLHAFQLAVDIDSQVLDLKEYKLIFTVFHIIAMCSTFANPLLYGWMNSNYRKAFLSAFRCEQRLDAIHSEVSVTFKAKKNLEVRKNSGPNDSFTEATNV
NPY-Y1 PAM-ag: human NPY-Y1 potentiation or agonism, primary screen. activation, % at 3.6 µM. NPY-Y1 expressing cells, potentiator/agonist activation. 220,000 compounds, 0.37% hits. AID 1304; in the data active = activation above about 33%, passing the limit was not always enough;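 also: cells stimulated with NPY at EC10 then isoproterenol at EC100; 0% = low agonist plus stimulus and 100% = saturating agonist plus stimulus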
NPY Y1 blocker: NPY-Y1 (human) receptor antagonism | P25929 | HEK293-CNG Y1 cells, membrane potential fluorescence; NPY at EC95, then isoproterenol | inhibition, % at 3.6 µM | 200,000 compounds, 1% hits;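 active = inhibition above the campaign mean inhibition of all tested compounds plus 3 SD, cut at about 20% in these data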;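 also: 0% = DMSO wells given NPY plus isoproterenol and 100% = isoproterenol alone without NPY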
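Test system: HEK293 cells co-expressing NPY Y1 receptor and cyclic-nucleotide gated channel; Also added: NPY (25 nM), isoproterenol (1 µM), Ro 20-1724 (25 µM); Compound dosing: one concentration, 3.6 µM, in 0.4% DMSO; Timing: dye 3 h, compound 60 min room temperature, stimulation 45 min; Technique: Membrane-potential fluorescent dye readout.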
NPY-Y2 PAM-ag: potentiators or agonists of human neuropeptide Y receptor Y2; P49146; cells expressing NPY-Y2, potentiator/agonist read-out; activation, % at 3.6 µM; 220,000 compounds, 0.45% hits; AID 1359; in the data active = activation above about 27%;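 also: cells stimulated with NPY near EC25 plus isoproterenol at EC100; 0% = vehicle plus submaximal agonist and 100% = vehicle plus saturating agonist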
PGE2 EP2 inh: EP2 receptor (human) inhibition | 260,000 compounds, 0.52% hits | P43116 | inhibition, % at 25 µM | C6 glioma cells expressing human EP2, cAMP TR-FRET; cells stimulated with saturating PGE2;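 active = percent inhibition above 40 after rounding to a whole number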;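 also: rat C6 glioma host cells with rolipram phosphodiesterase inhibitor present; the protocol text gives 20 µM as final concentration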
EP2 mod: modulates human prostaglandin E2 receptor EP2 signaling; P43116; EP2-expressing cells, cAMP HTRF FRET, PGE2 co-stimulation; induction, % at 25 µM; 260,000 compounds, 0.83% hits; AID 940;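 active = compounds whose cAMP rise, as percent of the full-agonist control response, exceeds 60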;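 also: rat C6 glioma line stably carrying human EP2 under a CMV promoter; the protocol text gives 20 µM as final concentration; 100% = response of wells given 1 µM PGE2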
Starred values were filed as active, the others as inactive; . = no result given; ! = a repeat was not active. In the library only some 2.8% were active in any assay of this set; here they are far more common.

SMILES | NPY Y2 blocker | NPY-Y1 PAM-ag | NPY Y1 blocker | NPY-Y2 PAM-ag | PGE2 EP2 inh | EP2 mod
CCOc1ccccc1-c1n[nH]c(=S)o1 | 1 | -1 | 3 | 0 | 40* | 41
COc1ccc2c(c1)c1ccc3c(c1n2C)C(=O)C=CC3=O | . | 8 | . | -1 | 62* | -36
Cc1ccc(S(=O)(=O)Oc2ccccc2/C=N/O)cc1 | . | -13 | 0 | 8 | 7 | 3
C[C@H](NC(=O)c1ccc(Cl)c(Cl)c1)c1ccc(-c2ccccc2)cc1 | . | . | . | . | 55* | -41
CCCc1nc2ccccc2c(C(=O)OC(C)C(=O)NCc2ccc3c(c2)OCO3)c1CC (stereo not drawn) | 19* | -26 | 25* | -2 | 4 | 8
N#Cc1cc(-c2ccccc2)oc1/N=C/c1ccccc1O | 0 | 20 | -3 | -12 | 16 | -14
COc1ccc2oc(C(=O)OC/C(O)=C(\C#N)c3nc4ccccc4[nH]3)c(C)c2c1 | . | -31 | . | -15 | 10 | -12
Cc1cc2cc3c(cc2n2c(=O)n(CC(=O)N4CCC(C)CC4)nc12)OCO3 | . | . | . | . | . | -57
Cc1cc(C)n(-c2ccc(F)cc2CN2CCN(C3CCCC3)C(CCO)C2)n1 (stereo not drawn) | . | 17 | 20* | -10 | 0 | 13
Clc1ccc(NC2=NCCCCC2)cc1 | 1 | 7 | 46* | 10 | 14 | 11
CCc1cc2ccc(OC)cc2nc1SCC(=O)Nc1ccc2c(c1)OCO2 | . | . | . | . | 12 | 76*
CCc1ccccc1NC(=O)CSc1nnc(-c2cccs2)n1C | . | . | . | . | 3 | -27
CCCC(c1nnnn1Cc1ccco1)N(Cc1cc2cc(C)ccc2[nH]c1=O)C1CCCC1 (stereo not drawn) | . | . | . | . | 12 | 68*
COc1ccc(/C=C/CN2CCc3c(nc(N4CC(C)OC(C)C4)[nH]c3=O)C2)cc1 (stereo not drawn) | . | . | . | . | . | -5
O=C1C=CC(=O)C(C2=C3C(=O)N(CCc4ccccc4)CC(=O)N3CCC2)=C1 | 0 | -5 | 4 | 7 | 90* | -53
NC(=O)CSc1nnc(-c2cccs2)n1Cc1ccco1 | . | 9 | . | -8 | 9 | 16
COc1ccc2cc(C#N)c(SCC(=O)OC(C)C)nc2c1 | . | . | . | . | 15 | 84*
Cc1ccc(NC(=O)CSc2ncnc3sc4c(c23)CCC4)cc1C | . | . | . | . | 17 | -3
COc1ccccc1NC(=O)N(Cc1cc2cc3c(cc2[nH]c1=O)OCO3)C1CCCC1 | . | . | . | . | 5 | 14
Cc1ccc(S(=O)(=O)/N=C2/C=C(Sc3ncn[nH]3)C(=O)c3ccccc32)c(C)c1 | 1 | -26 | 1 | -8 | 54* | -61
CCCn1c(=O)c2ccccc2n2c(SCc3cc(=O)n4ccsc4n3)nnc12 | 3 | 1 | 21* | -1 | . | .
CCOC(=O)c1sc(N/N=C/c2ccccc2)nc1C | -1 | -19 | 1 | 4 | 16 | 62*
CSc1nc2ccsc2c(=O)n1-c1ccccc1 | . | 11 | 2 | -7 | 8 | 38
COc1ccc(-c2cc(C(=O)N3CCC4(CC3)NC(=O)c3ccccc3N4)[nH]n2)cc1 | . | . | . | . | 7 | -35
CS(=O)(=O)N1CCN(c2ccccc2NC(=O)COc2ccccc2Cl)CC1 | . | . | . | . | 9 | 27
SMILES | NPY Y2 blocker | NPY-Y1 PAM-ag | NPY Y1 blocker | NPY-Y2 PAM-ag | PGE2 EP2 inh | EP2 mod
CCc1cc2ccccc2nc1SCC(=O)Nc1ccccc1C | . | . | . | . | 19 | 80*
N#C/C(=C\c1ccc(N2CCOCC2)c([N+](=O)[O-])c1)c1nc2ccccc2[nH]1 | 1 | 0 | -5 | -1 | 30 | -22
Cc1cc2cc3c(cc2nc1SCC(=O)c1ccccc1F)OCCO3 | . | . | . | . | 19 | 72*
CN(C)C(=O)CSc1nc(-c2ccccc2)nc2c1CCCC2 | 6 | -25 | 6 | 0 | 5 | -24
Cc1ccccc1NC(=O)CN1C(=O)C(C)(C)Oc2ccc(C(=O)NC(C)C)cc21 | . | . | . | . | 5 | -2
Brc1ccc(-c2csc(/N=C/N3CCOCC3)n2)cc1 | 8 | -23 | 35* | -12 | 14 | -14
CC1=NN(c2ccc([N+](=O)[O-])cc2)C(c2ccccc2)C1 (stereo not drawn) | . | -3 | -3 | 5 | 8 | 62*
O=C(NC1CCCCC1)C(c1ccco1)N(Cc1ccc(F)cc1)C(=O)Cn1nnc2ccccc21 (stereo not drawn) | . | . | . | . | 6 | 22
CCOC(=O)CSc1nc2ccc(C)cc2cc1CC | . | . | . | . | 12 | 62*
Cc1ccc(-c2nc3cc(N)ccc3o2)cc1 | 0 | 13 | -7 | 4 | . | -27
CCN(CC)S(=O)(=O)c1ccc(-c2nnc(SCc3nnc(-c4ccccc4)o3)o2)cc1 | 2 | -4 | -1 | -2 | 105* | 26
COc1ccc(NC(=O)c2cc3c(-c4ccc(OC)c(OC)c4)nn(C)c3s2)cc1OC | 2 | -1 | 3 | 17 | 43* | -27
O=C(Nc1ccc(S(=O)(=O)NCC2CCCO2)cc1)c1cc2ccccc2oc1=O (stereo not drawn) | . | . | . | . | 10 | 6
Cc1cc2ccccc2n2c(=O)n(CC(=O)Nc3ccccn3)nc12 | . | . | . | . | . | 1
CC(=O)N1CCN(c2ccccc2NC(=O)Cc2ccc(Cl)cc2)CC1 | . | -5 | 4 | -2 | 4 | 24
Cc1ccc(S(=O)(=O)N(C)CC(=O)N2CCOCC2)cc1 | 0 | 4 | -3 | -2 | 6 | -5
CCOC(=O)C1=C(C)NC(=S)N(C(C)=O)C1c1ccccc1 (stereo not drawn) | 2 | -7 | -3 | -8 | . | 65*
CC(C)N1CCN(Cc2ccc(Sc3nncn3C)o2)CC1CCO (stereo not drawn) | . | 6 | . | -5 | 7 | 66*
CC1=C(CC[C@H](C)CO)O[C@@H]2C[C@@H]3[C@H]4CC[C@H]5C[C@@H](O)CC[C@]5(C)[C@@H]4CC(=O)[C@@]3(C)[C@H]12 | . | . | . | . | 65* | 24
Cc1nc(N2CCOCC2)c2c(C)c(C(=O)Nc3ccccc3C(F)(F)F)sc2n1 | . | -14 | 20* | -13 | 12 | 2
O=c1oc2ccccc2cc1-c1nc2ccccc2o1 | 3 | -6 | -1 | -24 | 4 | -18
CC1CCC(C(C)C)C(OC(=O)COC(=O)c2ccc(N)cc2)C1 (stereo not drawn) | 0 | -5 | 2 | -16 | 10 | 32
CC1=NOC(=O)/C1=C\c1ccc(-c2cc(Cl)ccc2Cl)o1 | 3 | -3 | 4 | 8 | 61* | -15
O=C(Cn1nc(-c2ccc(F)cc2)n(-c2ccncc2)c1=O)N1CCCC1 | . | . | . | . | . | -31
COc1ccccc1NC(=S)N(Cc1cccs1)C1CCCC1 | . | -10 | 4 | -16 | 2 | 51
